# Source: ChEMBL document CHEMBL1122917, “Vinblastin-23-oyl amino acid derivatives: chemistry, physicochemical data, toxicity, and antitumor activities against P388 and L1210 leukemias” (J Med Chem, 1985)
# Columns and labels:
# Type in all cases: functional
# [1] = tested on: Mus musculus; experiment: Number of survivors on 60th day at dose 50 mg/kg/day in 10 mice implanted with P388 leukemia cell line; 0/10
# [2] = tested on: Mus musculus; experiment: Number of survivors on 60th day at dose 5 mg/kg/day in 10 mice implanted with P388 leukemia cell line; 0/10
# [3] = tested on: Mus musculus; experiment: Percent increase in life span at dose 40 mg/kg/day in 10 mice implanted with P388 leukemia cell line
# Method in brief: (§1)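 Female DBA2 mice inoculated iv on day 0 with 10^4 P388 cells; single iv treatment on day 1 with drug as sulfate salt in physiological saline. Survival followed; %ILS from all deaths and survivors as (T/C × 100) − 100, maximal MST 30 days; survivors counted on days 30 and 60. Most experiments confirmed three times.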
# [4] = tested on: Mus musculus; experiment: Number of survivors on 30th day at dose 30 mg/kg/day in 10 mice implanted with P388 leukemia cell line; 0/10
# [5] = tested on: Mus musculus; experiment: Percent increase in life span at dose 30 mg/kg/day in 10 mice implanted with P388 leukemia cell line; method in brief: as §1
# [6] = tested on: Mus musculus; experiment: Percent increase in life span at dose 15 mg/kg/day in 10 mice implanted with P388 leukemia cell line; method in brief: as §1
# [7] = tested on: Mus musculus; experiment: Number of survivors on 30th day at dose 20 mg/kg/day in 10 mice implanted with P388 leukemia cell line; 0/10
# [8] = tested on: Mus musculus; experiment: Percent increase in life span at dose 20 mg/kg/day in 10 mice implanted with P388 leukemia cell line; method in brief: as §1
# [9] = tested on: Mus musculus; experiment: Number of survivors on 60th day at dose 30 mg/kg/day in 10 mice implanted with P388 leukemia cell line; 0/10
# [10] = tested on: Mus musculus; experiment: Number of survivors on 60th day at dose 40 mg/kg/day in 10 mice implanted with P388 leukemia cell line; 0/10
# [11] = tested on: Mus musculus; experiment: Number of survivors on 30th day at dose 50 mg/kg/day in 10 mice implanted with P388 leukemia cell line; 0/10
# [12] = tested on: Mus musculus; experiment: Percent increase in life span at dose 5 mg/kg/day in 10 mice implanted with P388 leukemia cell line; method in brief: as §1
# [13] = tested on: Mus musculus; experiment: Number of survivors on 30th day at dose 40 mg/kg/day in 10 mice implanted with P388 leukemia cell line; 0/10
# [14] = tested on: Mus musculus; experiment: Number of survivors on 60th day at dose 20 mg/kg/day in 10 mice implanted with P388 leukemia cell line; 0/10
# [15] = tested on: Mus musculus; experiment: Percent increase in life span at dose 50 mg/kg/day in 10 mice implanted with P388 leukemia cell line; method in brief: as §1
# [16] = tested on: Mus musculus; experiment: Number of survivors on 60th day at dose 15 mg/kg/day in 10 mice implanted with P388 leukemia cell line; 0/10
# [17] = tested on: Mus musculus; experiment: Number of survivors on 30th day at dose 5 mg/kg/day in 10 mice implanted with P388 leukemia cell line; 0/10
# [18] = tested on: Mus musculus; experiment: Number of survivors on 30th day at dose 15 mg/kg/day in 10 mice implanted with P388 leukemia cell line; 0/10
# [19] = tested on: Mus musculus; experiment: Number of survivors on 30th day at dose 70 mg/kg/day in 10 mice implanted with P388 leukemia cell line; 0/10
# [20] = tested on: Mus musculus; experiment: Number of survivors on 60th day at dose 70 mg/kg/day in 10 mice implanted with P388 leukemia cell line; 0/10
# [21] = tested on: Mus musculus; experiment: Number of survivors on 30th day at dose 65 mg/kg/day in 10 mice implanted with P388 leukemia cell line; 0/10
# [22] = tested on: Mus musculus; experiment: Number of survivors on 60th day at dose 65 mg/kg/day in 10 mice implanted with P388 leukemia cell line; 0/10
# [23] = tested on: Mus musculus; experiment: Percent increase in life span at dose 55 mg/kg/day in 10 mice implanted with P388 leukemia cell line; method in brief: as §1
# [24] = tested on: Mus musculus; experiment: Percent increase in life span at dose 70 mg/kg/day in 10 mice implanted with P388 leukemia cell line; method in brief: as §1
# [25] = tested on: Mus musculus; experiment: Percent increase in life span at dose 60 mg/kg/day in 10 mice implanted with P388 leukemia cell line; method in brief: as §1
# [26] = tested on: Mus musculus; experiment: Percent increase in life span at dose 65 mg/kg/day in 10 mice implanted with P388 leukemia cell line; method in brief: as §1
# [27] = tested on: Mus musculus; experiment: Number of survivors on 60th day at dose 55 mg/kg/day in 10 mice implanted with P388 leukemia cell line; 0/10
# [28] = tested on: Mus musculus; experiment: Number of survivors on 30th day at dose 60 mg/kg/day in 10 mice implanted with P388 leukemia cell line; 0/10
# [29] = tested on: Mus musculus; experiment: Number of survivors on 30th day at dose 80 mg/kg/day in 10 mice implanted with P388 leukemia cell line; 0/10
# [30] = tested on: Mus musculus; experiment: Percent increase in life span at dose 80 mg/kg/day in 10 mice implanted with P388 leukemia cell line; method in brief: as §1
# [31] = tested on: Mus musculus; experiment: Number of survivors on 60th day at dose 60 mg/kg/day in 10 mice implanted with P388 leukemia cell line; 0/10; method in brief: as §1
# [32] = tested on: Mus musculus; experiment: Number of survivors on 60th day at dose 80 mg/kg/day in 10 mice implanted with P388 leukemia cell line; 0/10
# [33] = tested on: Mus musculus; experiment: Number of survivors on 30th day at dose 55 mg/kg/day in 10 mice implanted with P388 leukemia cell line; 0/10
# [34] = tested on: Mus musculus; experiment: Number of survivors on 30th day at dose 80 mg/kg/day in 8 mice implanted with P388 leukemia cell line; 0/8
# [35] = tested on: Mus musculus; experiment: Number of survivors on 60th day at dose 80 mg/kg/day in 8 mice implanted with P388 leukemia cell line; 0/8
smiles,measurement,setting,value
CC[C@]1(O)C[C@@H]2C[N@](CCc3c([nH]c4ccccc34)[C@@](C(=O)OC)(c3cc4c(cc3OC)N(C)[C@@]3(C)[C@@](O)(C(=O)N[C@@H](CC(C)C)C(N)=O)[C@H](O)[C@]5(CC)C=CCN6CC[C@]43[C@@H]65)C2)C1,Survivors,[1],0
same,Survivors,[2],0
same,ILS at 40 mg/kg/day,[3],19%
same,Survivors,[4],0
same,ILS at 30 mg/kg/day,[5],1.7%
same,ILS at 15 mg/kg/day,[6],8.7%
same,Survivors,[7],0
same,ILS at 20 mg/kg/day,[8],1.7%
same,Survivors,[9],0
same,Survivors,[10],0
same,Survivors,[11],0
same,ILS at 5 mg/kg/day,[12],1.7%
same,Survivors,[13],0
same,Survivors,[14],0
same,ILS at 50 mg/kg/day,[15],15.5%
same,Survivors,[16],0
same,Survivors,[17],0
same,Survivors,[18],0
CCCCOC(=O)[C@H](CC(C)C)NC(=O)[C@@]1(O)[C@H](O)[C@]2(CC)C=CCN3CC[C@@]4(c5cc([C@@]6(C(=O)OC)C[C@H]7C[N@](CCc8c6[nH]c6ccccc86)C[C@](O)(CC)C7)c(OC)cc5N(C)[C@@]14C)[C@@H]32,Survivors,[19],0
same,Survivors,[20],0
same,Survivors,[21],0
same,Survivors,[22],0
same,ILS at 55 mg/kg/day,[23],23%
same,ILS at 70 mg/kg/day,[24],26.7%
same,ILS at 60 mg/kg/day,[25],26%
same,ILS at 65 mg/kg/day,[26],13.8%
same,Survivors,[27],0
same,Survivors,[28],0
same,Survivors,[29],0
same,ILS at 80 mg/kg/day,[30],27.6%
same,Survivors,[31],0
same,Survivors,[32],0
same,Survivors,[33],0
CCCCCCCCOC(=O)[C@H](CC(C)C)NC(=O)[C@@]1(O)[C@H](O)[C@]2(CC)C=CCN3CC[C@@]4(c5cc([C@@]6(C(=O)OC)C[C@H]7C[N@](CCc8c6[nH]c6ccccc86)C[C@](O)(CC)C7)c(OC)cc5N(C)[C@@]14C)[C@@H]32,Survivors,[34],0
same,ILS at 40 mg/kg/day,[3],-0.9%
same,ILS at 60 mg/kg/day,[25],7.8%
same,Survivors,[10],0
same,Survivors,[28],0
same,ILS at 80 mg/kg/day,[30],9.5%
same,Survivors,[31],0
same,Survivors,[13],0
same,Survivors,[35],0
